Assay [1] deals with Mycobacterium tuberculosis. Kind of assay: Activity of arabinosyltransferase in Mycobacterium tuberculosis membrane assessed as [14C]Araf incorporation by TLC autoradiography.
The subject of another assay is Mycobacterium avium. Nature of the assay: Antimycobacterial activity against Mycobacterium avium NJ 211 at 12.8 to 128 ug/mL. The format is functional, organism-based.
The nature of assay [2]: Inhibition of arabinosyltransferase in Mycobacterium tuberculosis membrane assessed as blockade of [14C]Araf incorporation to {Ara-f(1>5)Araf-O_C8H17] acceptor molecule by TLC autoradiography. Put shortly: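 Competition format of the membrane AraTs assay: MOPS pH 8.0, MgCl2, ATP, β-mercaptoethanol, DP-[14C]Araf donor, 37°C for 1 h. Native acceptor Araf(1→5)Araf-O-C8H17 is held at 0.4 mM. Competitors are added at 0.5, 0.75, 1.0, 2.0, 4.0 and 6.0 mM. Product formation is judged by TLC (CHCl3:MeOH:NH4OH:H2O) with autoradiography at −70 °C for 3 days. IC50 is derived from the extent of product formation.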

Activity calls are given as the source filed them. No cut-off for these calls is given here.

As for `CCCCCCCCO[C@H]1O[C@H](CO[C@H]2O[C@H](CO)[C@@H](O)[C@@H]2O)[C@@H](O)[C@@H]1F`, the Km in assay [1] was found to be 560 µM. Also, the outcome in the assay on Mycobacterium avium was Active. Further, the IC50 in assay [2] stood at 3580 µM.

Regarding `CCCCCCCCO[C@H]1O[C@H](CO[C@H]2O[C@H](CO)[C@@H](O)[C@@H]2O)C[C@@H]1O`, in assay [1], the Km is 110 µM. Also, the outcome in the assay with Mycobacterium avium was Active. The concentration for half-maximal inhibition (IC50) in assay [2] came to 2150 µM.

As for `CCCCCCCCO[C@@H]1C[C@H](O)[C@@H](CO[C@H]2O[C@H](CO)[C@@H](O)[C@@H]2O)O1`, in assay [1], the Michaelis constant (Km) came to 150 µM. Further, the outcome in the assay with Mycobacterium avium was Active. Further, the 50% inhibitory concentration (IC50) in assay [2] worked out at 2450 µM.

The values above are taken from ChEMBL document CHEMBL1140845, “Synthesis of deoxygenated alpha(1-->5)-linked arabinofuranose disaccharides as substrates and inhibitors of arabinosyltransferases of Mycobacterium tuberculosis” (Bioorg Med Chem, 2009).
